Experimental data as given in ChEMBL document CHEMBL1795289, “5-alk(en)ylresorcinols as the major active components in wheat bran inhibit human colon cancer cell growth” (Bioorg Med Chem, 2011).
Values after ≈ are worked out from the molar mass of the structure shown.

Key:
Assay type in all cases: functional, cell-based
[1] = tested on: HCT-116; test: Growth inhibition of human HCT116 cells after 48 hrs by MTT assay; conditions: HCT-116, 48 h
Summary of the method: (§1)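 Cells seeded at 5000/well and left 24 h at 37 °C to attach. Samples in DMSO diluted into McCoy's 5A with 10% FBS, penicillin/streptomycin, amphotericin B and glutamine at 5, 10, 25, 37 and 50 µg/mL, 48 h, 37 °C. MTT 2.41 mmol/L for 3 h, formazan dissolved in DMSO, absorbance 595 nm. Reported as % cell growth, n = 8; IC50 by curve fitting.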

[2] = tested on: HT-29; test: Growth inhibition of human HT-29 cells after 48 hrs by MTT assay; conditions: HT-29, 48 h; summary of the method: as §1
[3] = tested on: BT-20; test: Growth inhibition of human BT20 cells
[4] = tested on: HeLa; test: Growth inhibition of human HeLa cells
[5] = tested on: FM3A; test: Growth inhibition of mouse FM3A cells

| IC50 [1] [µg/mL] | IC50 [2] [µg/mL] | IC50 [3] [µg/mL] | IC50 [4] [µg/mL] | Structure (SMILES) | IC50 [5] [nM] |
| --- | --- | --- | --- | --- | --- |
| 16.6 (≈ 39.7 µM) |  |  |  | CCCCCCCCCCCCCCCCCCCC(=O)Cc1cc(O)cc(O)c1 |  |
| > 50 |  |  |  | CCCCCCCCCCCCCCCCCCCCCC(=O)Cc1cc(O)cc(O)c1 |  |
| 36.2 (≈ 96.1 µM) | > 50 |  |  | CCCCCCCCCCCCCCCCCCCc1cc(O)cc(O)c1 |  |
| 18.9 (≈ 54.3 µM) | 31.1 (≈ 89.4 µM) |  |  | CCCCCCCCCCCCCCCCCc1cc(O)cc(O)c1 |  |
| > 50 | > 50 |  |  | CCCCCCCCCCCCCCCCCCCCCCCc1cc(O)cc(O)c1 |  |
| > 50 | > 50 |  |  | CCCCCCCCCCCCCCCCCCCCCc1cc(O)cc(O)c1 |  |
| > 50 | > 50 |  |  | CCCCCCCCCCCCCCCCCCCCCCCCCc1cc(O)cc(O)c1 |  |

Second part, the compound before the results:

| Structure (SMILES) | IC50 [1] [µg/mL] | IC50 [2] [µg/mL] | IC50 [3] [µg/mL] | IC50 [4] [µg/mL] | IC50 [5] [nM] |
| --- | --- | --- | --- | --- | --- |
| CCCCCC/C=C\CCCCCCCCCCCc1cc(O)cc(O)c1 | 11.6 (≈ 30.9 µM) | 30.4 (≈ 81.2 µM) |  |  |  |
| CCCC/C=C\CCCCCCCCCCCc1cc(O)cc(O)c1 | 20 (≈ 57.8 µM) | 35.6 (≈ 103 µM) |  |  |  |
| CC/C=C\C/C=C\C/C=C\CCCCCCCCCc1cc(O)cc(O)c1 | 20 (≈ 54.1 µM) | 39.5 (≈ 107 µM) |  |  |  |
| CCCC/C=C\CCCCCCCCCCCCCCCc1cc(O)cc(O)c1 | 22.3 (≈ 55.3 µM) | 46.9 (≈ 116 µM) |  |  |  |
| CCCCC/C=C\C/C=C\CCCCCCCCCc1cc(O)cc(O)c1 | 27.1 (≈ 72.6 µM) | 48.3 (≈ 130 µM) |  |  |  |
| CCCC/C=C\CCCCCCCCCCCCCc1cc(O)cc(O)c1 | 17.6 (≈ 47.1 µM) |  |  |  |  |
| CCCCCCCCCCCCCCCc1cc(O)cc(O)c1 [CARDOL] |  |  | 6.25 (≈ 19.5 µM) | 4.02 (≈ 12.5 µM) | 2800 |
